Results published in ChEMBL document CHEMBL1145471, “Small molecule regulators of autophagy identified by an image-based high-throughput screen” (Proc Natl Acad Sci U S A, 2007).

Experiments:
Type in all cases: functional
H4 [1] = test: Induction of light chain 3-GFP level in human H4 cells at 5.8 uM after 24 hrs by high throughput fluorescence microscopy relative to control
Method in brief: (§1)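 H4 cells stably expressing LC3-GFP, grown in DMEM with 10% FBS, penicillin/streptomycin and 2 mM L-glutamine at 37°C, 5% CO2. Cells were seeded in 96-well plates and exposed to library compounds at 3–12 μM for 24 h, then fixed in 4% paraformaldehyde and stained with 3 μg/ml DAPI. LC3-GFP spot number, size and intensity were measured by high-throughput fluorescence microscopy and expressed relative to DMSO. Triplicates, mean ± SD.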

H4 [2] = test: Increase in light chain 3-GFP+ autophagosome vesicle intensity per cell in human H4 cells at 5.8 uM after 24 hrs by high throughput fluorescence microscopy relative to control
Method in brief: (§2)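 H4 cells stably expressing LC3-GFP were grown in DMEM with 10% FBS and 2 mM L-glutamine at 37°C, 5% CO2. They were exposed to each compound for 24 h, with DMSO as negative and rapamycin as positive control. Cells were then fixed in 4% paraformaldehyde and stained with 3 μg/ml DAPI. High-throughput fluorescence imaging scored LC3-GFP spot number, size and intensity, expressed relative to DMSO. Mean ± SD of triplicates; experiments repeated three times.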

H4 [3] = test: Effect on FYVE-RFP+ vesicle intensity per cell in human H4 cells after 2 hrs relative to control; set-up: concentration or dose not given beside the values
Method in brief: (§3)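 H4 cells stably expressing FYVE-RFP (H4-FYVE), grown in DMEM with 10% FBS, penicillin/streptomycin and 2 mM L-glutamine at 37°C, 5% CO2, seeded in 96-well plates and exposed to compound. Fixed in 4% paraformaldehyde, nuclei stained with 3 μg/ml DAPI, FYVE-RFP+ vesicles quantified by high-throughput fluorescence microscopy against DMSO control. Triplicate wells, mean ± SD.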

H4 [4] = test: Increase in long-lived protein degradation in human H4 cells after 24 hrs relative to control; set-up: concentration or dose not given beside the values
H4 [5] = test: Increase in light chain 3-GFP+ autophagosome vesicle area per cell in human H4 cells at 5.8 uM after 24 hrs by high throughput fluorescence microscopy relative to control
Method in brief: (§4)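 H4 cells stably expressing LC3-GFP, seeded in 96-well plates and exposed to compound for 24 h; screening concentrations were 3–12 μM, with rapamycin 0.22 μM and bafilomycin A1 0.40 μM. Cells fixed in 4% paraformaldehyde and stained with 3 μg/ml DAPI. Number, size and intensity of LC3-GFP spots measured by high-throughput fluorescence microscopy and expressed as percent of DMSO-treated wells. Rapamycin was the positive control. Triplicate wells, mean ± SD; experiments repeated three times.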

H4 [6] = test: Effect on FYVE-RFP+ vesicle intensity per cell in human H4 cells after 4 hrs relative to control; set-up: concentration or dose not given beside the values; method in brief: as §3
H4 [7] = test: Effect on FYVE-RFP+ vesicle intensity per cell in human H4 cells after 8 hrs relative to control; set-up: concentration or dose not given beside the values; method in brief: as §3
H4 [8] = test: Increase in long-lived protein degradation in human H4 cells after 4 hrs relative to control; set-up: concentration or dose not given beside the values
H4 [9] = test: Increase in long-lived protein degradation in human H4 cells after 2 hrs relative to control; set-up: concentration or dose not given beside the values
H4 [10] = test: Increase in long-lived protein degradation in human H4 cells after 1 hr relative to control; set-up: concentration or dose not given beside the values
H4 [11] = test: Increase in light chain 3-GFP+ autophagosome vesicle number per cell in human H4 cells at 5.8 uM after 24 hrs by high throughput fluorescence microscopy relative to control; method in brief: as §2
H4 [12] = test: Increase in light chain 3-GFP+ autophagosome vesicle number per cell in human H4 cells at 2.1 uM after 24 hrs by high throughput fluorescence microscopy relative to control; method in brief: as §2
H4 [13] = test: Increase in light chain 3-GFP+ autophagosome vesicle area per cell in human H4 cells at 2.1 uM after 24 hrs by high throughput fluorescence microscopy relative to control
H4 [14] = test: Increase in light chain 3-GFP+ autophagosome vesicle intensity per cell in human H4 cells at 2.1 uM after 24 hrs by high throughput fluorescence microscopy relative to control
H4 [15] = test: Induction of light chain 3-GFP level in human H4 cells at 2.1 uM after 24 hrs by high throughput fluorescence microscopy relative to control
H4 [16] = test: Increase in light chain 3-GFP+ autophagosome vesicle area per cell in human H4 cells at 5.1 uM after 24 hrs by high throughput fluorescence microscopy relative to control; method in brief: as §4
H4 [17] = test: Induction of light chain 3-GFP level in human H4 cells at 5.1 uM after 24 hrs by high throughput fluorescence microscopy relative to control; method in brief: as §1
H4 [18] = test: Increase in light chain 3-GFP+ autophagosome vesicle intensity per cell in human H4 cells at 5.1 uM after 24 hrs by high throughput fluorescence microscopy relative to control; method in brief: as §2
H4 [19] = test: Increase in light chain 3-GFP+ autophagosome vesicle number per cell in human H4 cells at 5.1 uM after 24 hrs by high throughput fluorescence microscopy relative to control; method in brief: as §2

`CCN(CC)CCCCCCCCOC(=O)c1cc(OC)c(OC)c(OC)c1` gave an Activity (H4 [1]) of 145.22%, an Activity (H4 [2]) of 229.5% and an Activity (H4 [3]) of 89.59%. The Activity (H4 [4]) was 95.47%, the Activity (H4 [5]) was 201.59% and the Activity (H4 [6]) was 74.72%. It also gave an Activity (H4 [7]) of 78.64%, an Activity (H4 [8]) of 109.05% and an Activity (H4 [9]) of 124.85%. For the same compound, the Activity (H4 [10]) was 106.69% and the Activity (H4 [11]) was 170.87%.

`C/C=C/C[C@@H](C)[C@@H](O)[C@H]1C(=O)N[C@@H](CC)C(=O)N(C)CC(=O)N(C)[C@@H](CC(C)C)C(=O)N[C@@H](C(C)C)C(=O)N(C)[C@@H](CC(C)C)C(=O)N[C@@H](C)C(=O)N[C@H](C)C(=O)N(C)[C@@H](CC(C)C)C(=O)N(C)[C@@H](CC(C)C)C(=O)N(C)[C@@H](C(C)C)C(=O)N1C` [CYCLOSPORINE] gave an Activity (H4 [3]) of 73.62%, an Activity (H4 [4]) of 104.28% and an Activity (H4 [6]) of 71.69%. The Activity (H4 [7]) was 55.82%, the Activity (H4 [8]) was 101.74% and the Activity (H4 [12]) was 155.88%. For the same compound, the Activity (H4 [9]) was 117.39%, the Activity (H4 [10]) was 114.15% and the Activity (H4 [13]) was 181.14%. The Activity (H4 [14]) was 178.79% and the Activity (H4 [15]) was 159.64%.

`CC[C@H](C)[C@H](NS(=O)(=O)c1cccc2ccccc12)C(=O)N[C@H](C=O)Cc1c[nH]c2ccccc12` showed an Activity (H4 [16]) of 172.38%, an Activity (H4 [3]) of 89.37% and an Activity (H4 [4]) of 9.4%. For the same compound, the Activity (H4 [6]) was 64.1%, the Activity (H4 [7]) was 62.34% and the Activity (H4 [17]) was 124.74%. It also gave an Activity (H4 [18]) of 199.27%, an Activity (H4 [8]) of 117.24% and an Activity (H4 [9]) of 136.94%. The Activity (H4 [10]) was 134.83% and the Activity (H4 [19]) was 151.1%.
